# Among all 2,500 compounds or so, about 460 (18%) were called active. These entries were drawn from the full list. A number with no mark means an inactive call.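 Rule for the calls: active = mean activation above a cutoff of low control average plus 3 SD from the earlier screen (cut at about 12% in these data); inactive = the rest.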
# Assay: compound fluorescence interference without thin filaments, confirmation, artefact control for cardiac RTF calcium sensitizer project, biochemical (AID 504382)
# Conditions: IANBD fluorescence interference counterscreen, buffer, EC20 Ca2+; at 7.2 µM; stronger effect = higher value; scaled: EC20 calcium 0, EC100 calcium 100
# Procedure, shortened: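 timing = compound incubation 15 min at 25 °C before fluorescence reading | technique = fluorescence at 480 nm excitation, 540 nm emission | evaluation = interference relative to controls | replication = triplicate wells per compound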
row,Structure (SMILES),fluorescence artifact activation
1,O=C(CN1C(=O)c2ccccc2C1=O)NCc1ccc(N2CCOCC2)cc1,1.1%
2,O=C(CCSc1ccccc1)N1CCN(C(=O)c2ccco2)CC1,25.9% (active)
3,O=C(Nc1ccc(Cl)c(Cl)c1)Nc1ccc([N+](=O)[O-])cn1,8.85%
4,CCOc1cccc(NC(=O)/C(C#N)=C\c2cn(CC(=O)O)c3ccccc23)c1,0.19%
5,C[C@H]1CCC(=O)N([C@H](CSc2ccc(Br)cc2)Cc2ccccc2)CC1,0.11%
6,CC1C2(C)OC(=N)C(C#N)(C(C)O2)C1(C#N)C#N (configuration not stated),0.64%
7,Cc1cc(C)c(OCCOCCN2CCNCC2)c(C)c1,0.06%
8,Cc1cc(C)n2nc(SCC(=O)N(C)Cc3ccccc3)nc2n1,-0.05%
9,CN(C)c1ccc(/C=C/C(=O)c2ccc3c(c2)OCO3)cc1,2.49%
10,CCCCNc1nc(-c2ccccc2)nc(-n2ccnc2)n1,1.09%
11,CC(C)OC(=O)CC(=O)CSc1nc(-c2ccc(F)cc2)cc(-c2ccccc2)c1C#N,17.5% (active)
12,O=C(NCCc1ccc(F)cc1)c1cccc2c1C(=O)c1ccc(N3CCC(Cc4ccccc4)CC3)cc1S2(=O)=O,33.5% (active)
13,COc1ccc(Cc2n[nH]c(=O)c3ccccc23)cc1OC,0.32%
14,CCC1(C)COC(c2ccc(OC)c(OC)c2)OC1 (configuration not stated),0.06%
15,O=C(c1ccc(COc2ccccc2Br)o1)N1N=C(C(F)F)CC1(O)C(F)F (configuration not stated),8.57%
16,COc1ccc(S(=O)(=O)N2CCSC2)cc1C,0.17%
17,O=C(c1ccccc1)c1ccncc1,0.03%
18,COCCN1C(=O)/C(=C/c2ccc(N3CCCC3)cc2C)SC1=S,0.17%
19,COc1ccccc1-c1sc2ccccc2c1-c1ccc(Br)nc1,0.93%
20,Nc1c(S(=O)(=O)c2ccccc2)c2nc3ccccc3nc2n1/N=C/c1ccco1,-0.02%
21,CN1CCN(C(=O)c2cc3ccccc3[nH]2)CC1,-0.01%
22,Cc1nc(NC(=O)c2ccccc2[N+](=O)[O-])sc1C(=O)N(C)C,0.02%
23,C=CCN1C(=O)C(Cc2cccc(Cl)c2)S/C1=N/N=C/c1ccco1 (configuration not stated),0.07%

row,Structure (SMILES),fluorescence artifact activation
1,CC(C)NC(=O)/C(C#N)=C\c1ccc(N(C)C)o1,48.4% (active)
2,COc1ccc(N=Nc2nc3ccc(Br)cc3n2C)cc1,0.16%
3,COc1ccc(OC)c(/C=C2/Sc3ccccc3C2=O)c1,0.05%
4,Cc1ccc(-c2nc(C)sc2CC(=O)O)cc1,14.7% (active)
5,Cc1cc2nc3c(=O)n(CCc4ccccc4)c(=O)[nH]c3nc2cc1N,0.7%
6,O=[N+]([O-])c1cc(-c2ccn[nH]2)ccc1Cl,-0.08%
7,CC(=O)Nc1ccc(SCC(=O)NNC(=O)CN(C)S(=O)(=O)c2ccc(C)cc2)cc1,70.4% (active)
8,CC(C)CSC1=NSC2=NC(=O)/C(=C\c3coc4ccccc4c3=O)C(=N)N12,12.7% (active)
9,O=C1c2cccc3cccc(c23)C(=O)N1CC1CCN(S(=O)(=O)c2ccc(F)cc2)CC1,34.6% (active)
10,Cc1ccc(N=C2NC(=O)/C(=C/c3cn(C)c4ccccc34)S2)cc1C,0%
11,COc1ccc(CNCc2cccc(Cl)c2)cc1,0.14%
12,COc1cc(N2CCCC2)c(OC)cc1/C=C(/C#N)c1cccc(Br)c1,-0.03%
13,CN1CCN(/N=C/c2ccc(OCc3ccccc3)cc2)CC1,107% (active)
14,Cc1ccc(C)c(N2CCN(C(=O)c3cc4ccccn4n3)CC2)c1,4.58%
15,COc1ccc(/C=C2\Oc3cc(OCC(=O)N4CCC(C(=O)O)CC4)ccc3C2=O)c(OC)c1,84% (active)
16,COc1ccc(NC(=O)CSc2ccc3c4c(cccc24)C(=O)c2ccccc2-3)cc1,0.08%
17,N#Cc1c(N)oc(-c2ccccc2)c1-c1ccccc1,4.93%
18,CCn1c(CSCc2ccccc2)n[nH]c1=S,0.18%
19,O=C1CC(c2cccc(Oc3ccccc3)c2)NC(=O)N1 (configuration not stated),0.02%
20,O=C(NCCCN1CCOCC1)C(=O)NCc1ccco1,0.11%
21,CCOC(=O)C1CCCN(C(=O)c2cccc(S(=O)(=O)N3CC(C)OC(C)C3)c2)C1 (configuration not stated),0.05%
22,Cc1ccc(CNC(=O)CCn2cc(-c3ccc(C)cc3)nc2-c2ccncc2)cc1,18.1% (active)
23,CCCC(NC(=O)CCc1c(C)c2cc3c(-c4ccccc4)coc3cc2oc1=O)C(=O)O (configuration not stated),35.8% (active)

row,Structure (SMILES),fluorescence artifact activation
1,Cc1ccc(C(=O)Nc2ccc3c(c2)ncn3C)cc1,2.41%
2,C=CCN1C(=O)c2ccccc2NC1c1cc(Br)cs1 (configuration not stated),7.88%
3,N#Cc1ccc(S(=O)(=O)NC2CCN(Cc3ccccc3)CC2)cc1,2.37%
4,CCOc1ccc(CNC(=O)c2ccc(Sc3ccc(Cl)cc3)c(NC(C)=O)c2)cc1,1.09%
5,O=C1S/C(=C\c2ccc(N3CCOCC3)o2)C(=O)N1Cc1ccc(F)cc1,-0.07%
6,COC(=O)C1=C(C(=O)c2ccc(C)cc2)C(c2ccc(OC)c(OC)c2)n2nnnc2N1 (configuration not stated),0%
7,O=C1c2cccc3c(N4CCCCC4)ccc(c23)C(=O)N1c1ccccc1O,-0.03%
8,COc1ccc(/C=N/NC(=O)c2cccc([N+](=O)[O-])c2)cc1O,0.08%
9,CN1CCc2c(sc(/N=C/c3cccs3)c2C(N)=O)C1,-0.06%
10,CC(Sc1nnc(NCc2ccccc2)s1)C(=O)Nc1ccc2c(c1)C(=O)c1ccccc1C2=O (configuration not stated),49% (active)
11,Cc1ccccc1-n1c(O)c(/C=C/C=Nc2ccccc2)c(=O)[nH]c1=O,2.27%
12,CC[n+]1c(/C=C/N(C)c2ccccc2)oc2ccccc21,-0.02%
13,CN(/N=C/c1ccc(-c2ccc([N+](=O)[O-])cc2)o1)c1ccccc1,9.54%
14,CCC12OC(=N)C(C#N)(C1C)C(C#N)(C#N)C(c1ccccc1)O2 (configuration not stated),-0.03%
15,O=c1[nH][nH]c(C(F)(F)F)c1C=Nc1cccc(Cl)c1,1.19%
16,Cc1cccn2c(=O)c(/C=C3\SC(=S)NC3=O)c(NCCCN3CCOCC3)nc12,21.4% (active)
17,C/C=C/c1ccc(OCCCNCC(C)O)c(OC)c1 (configuration not stated),112% (active)
18,COc1ccc2nc3ccccc3[n+]([O-])c2c1,2.24%
19,CNc1ccccc1C(C)(C)c1cc(C)[nH]n1,3.66%
20,Cc1ccc2c(c1)c(/C=C/c1cc[n+](C)cc1)c(C)n2C,1.43%
21,O=C(c1ccc2c(=O)n3c(nc2c1)CCCCC3)N1CCN(c2cccc(Cl)c2)CC1,0.04%
22,Cc1cc(/C=C2\SC(=S)N(Cc3ccco3)C2=O)c(C)n1-c1cccnc1,10.8%
23,O=C(Cn1cc(/C=N/NC(=O)c2cccc3ccccc23)c2ccccc21)Nc1ccc(F)cc1,19.7% (active)

row,Structure (SMILES),fluorescence artifact activation
1,COc1ccc(N2CCN(S(=O)(=O)Cc3ccccc3)CC2)cc1,0.08%
2,COc1ccc2c(c1)cc(C(=O)N[C@@H](CCSC)C(=O)N1CCC[C@H]1C(=O)O)n2C,1.37%
3,Cc1ccc(C)c(S(=O)(=O)N2CCCC2CNC(=O)C(=O)NC2CC2)c1 (configuration not stated),0.11%
4,CC(=O)Nc1sc2c(c1-c1nc3ccccc3s1)CN(C(C)C)CC2,-0.08%
5,COc1ccc(OC)c(/C=N/N=C(\N)c2nonc2N)c1,9.14%
6,CC(C)(CN1CCc2ccccc2C1)NS(=O)(=O)c1ccc(Cl)cc1,0.2%
7,N=c1oc2ccccc2cc1-c1nc(-c2ccccc2)cs1,0.03%
8,Cn1cnnc1Sc1nc2ccccc2nc1NS(=O)(=O)c1ccccc1,4.87%
9,CN1CC=C2C(C#N)=C(N)C(C#N)(C#N)[C@H](c3cccc(Cl)c3)C2C1 (some centres not stated),10.2%
10,C/C(N)=C(/C#N)C(=O)CSc1n[nH]c(-c2cccs2)n1,0.14%
11,Cc1cc(NC(=O)CN2C(=O)[C@@H]3[C@H](C2=O)[C@@H]2C[C@H]3C(Br)C2Br)no1 (some centres not stated),19.4% (active)
12,CCn1cc(Cl)c(C(=O)NNC(=O)CCn2cc([N+](=O)[O-])cn2)n1,-0.04%
13,Cc1nnc(SCC(=O)NC(C)(C)C)n1C1CCCCC1,10.9%
14,Cc1ccc(NC(=O)CSc2nnc(-c3cccnc3)s2)cc1,258% (active)
15,N#C/C(=C/c1ccc(N2CCOCC2)o1)c1nc2ccccc2[nH]1,0.08%
16,Cc1nnc(NC(=O)CSc2ncnc3c2cnn3-c2ccccc2C)s1,2.39%
17,CC(C(=O)c1ccc(Br)cc1)[n+]1cccc2ccccc21 (configuration not stated),11.8% (active)
18,O=C1c2cccc3c([N+](=O)[O-])ccc(c23)C(=O)N1Cc1cccnc1,0.04%
19,Cc1ccc(C)c(C(=O)CCC(=O)NCc2ccc(Cl)cc2)c1,0.14%
20,O=C(NN1C(=O)/C(=C/c2ccc(O)cc2)SC1=S)c1ccccc1O,0.14%
21,CCc1ccc(NC(=O)C2CCN(S(=O)(=O)c3ccc4[nH]c(=O)ccc4c3)CC2)cc1,0.08%
22,O=C(c1ccc(Cn2cc([N+](=O)[O-])cn2)o1)N1N=C(C(F)F)CC1(O)C(F)F (configuration not stated),3.96%
23,CC(=O)c1cccc(-n2c(CCC(=O)O)ccc2-c2ccccc2)c1,0.06%

# — PubChem BioAssay AID504382 (The Scripps Research Institute Molecular Screening Center, 2011)
